Experimental data pooled from the literature.
Cell line: HCT-116
Read-out: cell growth or viability

| Structure (SMILES) | technique | time | IC50 |
| --- | --- | --- | --- |
| O=[N+]([O-])c1cc(I)c(O)c(C=NNc2ccc(Cl)cc2)c1 | MTT | 24 h | 13.9 µM |
| Cc1cccc(N=C2C(=O)Nc3ccccc32)c1 | MTT | 48 h | > 100 µM |
| Cc1cc(C)n(Cn2cnc3ccccc32)n1 | MTT | 24 h | 70.2 µM |
| CN1CCC(NC2CCc3[nH]c4c(C(N)=O)ccc(-c5ccccc5Cl)c4c3C2)CC1 (stereo not shown) |  | 96 h | 0.00023 µM |
| O=C1CSC(=Nc2cc([N+](=O)[O-])ccc2[N+](=O)[O-])N1c1nnc(-c2ccc(C(F)(F)F)cc2N=C2SCC(=O)N2c2cc([N+](=O)[O-])ccc2[N+](=O)[O-])s1 | MTT |  | 80.9 µM |
| C#Cc1cccc(Nc2ncnc3cc(OCCOC)c(OCCOC)cc23)c1 | LDH | 48 h | 5.14 µM |
| COc1ccc(N(Cc2csc(-c3ccc(Br)cc3)n2)C(=O)CCCCCC(=O)NO)cc1 | MTT | 72 h | 2.21 µM |
| CC1(P2(=O)CCCCC2)C=CCC=C1 | MTT | 72 h | > 100 µM |
| O=C1CS/C(=N\c2cc(C(F)(F)F)ccc2-c2nnc(N3C(=O)CS/C3=N\c3ccc(Cl)cc3)s2)N1c1ccc(Cl)cc1 | MTT |  | 46.2 µM |
| N/C(=N\O)c1ccc(-c2cc(CNc3cccc4cccnc34)on2)cc1 | MTS | 72 h | > 100 µM |
| Fc1ccc(NC(=S)N/N=C/c2cccc3cc4ccccc4nc23)cc1 | MTT | 48 h | > 50 µM |
| O=C(CSc1nc2ccccc2s1)N/N=C/c1ccc(OCC(=O)Nc2cccc(Br)c2)cc1 | MTS | 72 h | > 100 µM |
| Cc1cc(NS(=O)(=O)c2ccc(NC(=O)/C(C#N)=C/c3ccncc3)cc2)no1 | MTT | 48 h | 187 µM |
| O=[N+]([O-])c1ccc(NC(=S)N/N=C/c2cccc3cc4ccccc4nc23)cc1 | MTT | 48 h | > 50 µM |
| COc1cc(N=C2C(=O)N(Cc3ccccc3)c3ccccc32)cc(OC)c1 | MTT | 48 h | 8.73 µM |
| COc1cccc2c1C(=O)c1c(O)c3c(c(O)c1C2=O)C[C@@](O)(C(=O)CO)C[C@@H]3O[C@H]1C[C@H](N)[C@H](O)[C@H](C)O1 | MTT | 24 h | 10.5 µM |
| O=[N+]([O-])c1cc(I)c(O)c(C=NNc2ccc(Br)cc2)c1 | MTT | 24 h | 15.3 µM |
| Cc1cc2c(C(N)=O)cccc2n1-c1nc2c(c(NCc3ccccn3)n1)CCCN2 | ATP luminescence | 72 h | 0.8 µM |
| CCC(C(=O)N1C(=O)C(=Nc2ccc(Cl)cc2Br)c2ccccc21)c1ccccc1 (stereo not shown) | MTT | 48 h | 30.9 µM |
| OCn1cncn1 | MTT | 24 h | 48.8 µM |
| c1ccc(-c2noc(-c3nn(Cc4ccc5ccccc5c4)c4ccccc34)n2)cc1 |  | 48 h | 173 µM |
| O=C1CS/C(=N\c2ccccc2Cl)N1c1nnc(-c2ccc(C(F)(F)F)cc2/N=C2\SCC(=O)N2c2ccccc2Cl)s1 | MTT |  | 57.9 µM |

| Structure (SMILES) | technique | time | IC50 |
| --- | --- | --- | --- |
| CC(C)c1ccc(/C=C2\NC(=S)N(c3ccccc3)C2=O)cc1 | MTT |  | 63.2 µg/mL |
| COc1cccc2c1C(=O)c1c(O)c3c(c(O)c1C2=O)C[C@@](O)(C(=O)CO)C[C@@H]3O[C@H]1C[C@H](N)[C@H](O)[C@H](C)O1 | LDH | 48 h | 8.12 µM |
| Fc1ccc2c(-c3ncc(-c4ccccc4)o3)nn(Cc3ccccc3)c2c1 |  | 48 h | 82.6 µM |
| O=c1[nH]cc(F)c(=O)[nH]1 | MTT | 48 h | 17 µM |
| O=c1cc(OCc2cc(-c3ccccn3)no2)c2ccccc2o1 | MTS | 72 h | > 100 µM |
| COc1cc(N=C2C(=O)Nc3ccccc32)cc(OC)c1 | MTT | 48 h | 24.4 µM |
| Cc1noc(-c2nn(Cc3ccc(Cl)cc3Cl)c3ccccc23)n1 |  | 48 h | 192 µM |
| Cc1cccc(N=C2C(=O)N(Cc3cccc(Cl)c3)c3ccccc32)c1 | MTT | 48 h | 7.13 µM |
| c1ccc(Cc2nnc(-c3nn(Cc4ccccc4)c4ccccc34)o2)cc1 |  | 48 h | 15.1 µM |
| CONC(=O)Cc1c(C)n(-c2nc3c(c(NCc4ccccc4)n2)CCCN3)c2ccccc12 | ATP luminescence | 72 h | 4.2 µM |
| c1ccc(-c2noc(-c3nn(Cc4ccncc4)c4ccccc34)n2)cc1 |  | 48 h | 47.5 µM |
| C=CCN1C(=O)C(=Nc2cccc(C)c2)c2ccccc21 | MTT | 48 h | > 100 µM |
| O=c1[nH]cc(F)c(=O)[nH]1 | MTT | 72 h | 3.09 µM |
| O=C(C=Cc1ccc(OCCCCOc2ccc(C=CC(=O)c3cccs3)cc2)cc1)c1cccs1 | MTT | 48 h | 278 µM |
| O=C1Nc2ccccc2C1=Nc1ccccc1I | MTT | 48 h | 31.5 µM |
| O=c1cc(OCc2cc(-c3ccccc3)no2)c2ccccc2o1 | MTS | 72 h | > 100 µM |
| O=[N+]([O-])c1ccc(O)c(C=NNc2ccc(Br)cc2)c1 | MTT | 24 h | 7.23 µM |
| Cc1cccc(N=C2C(=O)N(Cc3ccccc3)c3ccccc32)c1 | MTT | 48 h | 2.72 µM |
| Cc1cc2c(C(N)=O)cccc2n1-c1nc2c(c(NCc3cccc(O)c3)n1)CCCN2 | ATP luminescence | 72 h | 0.7 µM |
| O=c1cc(OCc2cc(-c3ccc(Cl)cc3Cl)no2)c2ccccc2o1 | MTS | 72 h | > 100 µM |
| COc1cccc2c1C(=O)c1c(O)c3c(c(O)c1C2=O)C[C@@](O)(C(=O)CO)C[C@@H]3O[C@H]1C[C@H](N)[C@H](O)[C@H](C)O1 | MTT |  | 4.12 µg/mL |
